Data reported in PubChem BioAssay AID1885 (Broad Institute, 2009).
Among all 300,000 compounds or so, about 4,400 (1.5%) were called active. The sample as a whole holds a higher share of actives than the screen did. A number with no mark means an inactive call.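 The calls were made as follows: active = mean inhibition across valid replicates above about 55% (limit read from the data); inconclusive = mean below that limit but half or more replicates reach it; inactive = mean below it, under half of replicates reach it.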

assay: Trypanosoma cruzi replication blockers in host cells – luminescence, NIH3T3 host cells, primary screen (AID 1885);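 also: signal also drops with host cell toxicity which is not excluded here; 0% = plate median of DMSO wells and 100% = zero luminescence signal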; conditions: T. cruzi beta-gal in NIH3T3, luminescence, 90 h; stronger effect = higher value; concentration not given here
In short: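 Assay system: NIH/3T3 host cells with β-galactosidase reporter T. cruzi; input: 5,000 host fibroblasts per well; compound: single 50 nL compound addition per well in DMSO; timing: ≥90 h infection period, 3 h prior cell attachment; measured by: GalScreen β-gal luminescence, detergent lysis, 60 min; evaluation: percent inhibition of parasite-derived β-gal signal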

Structure (SMILES)	inhibition
Cc1ccc(C(=O)c2c(NC(=O)c3ccncc3)sc3c2CCCC3)cc1	57.9% (active)
COc1cnn(-c2ccc([N+](=O)[O-])cc2)c(=O)c1Cl	7.92%
COc1ccc(NC(=O)CSc2nc(NS(=O)(=O)c3ccc(C)cc3)cc(=O)[nH]2)cc1	7.86%
CCN(CC(=O)Nc1cc(Cl)ccc1C)C(=O)CSCc1ccc(C)cc1	7.73%
NC(=O)Cn1nc([N+](=O)[O-])nc1Oc1ccc(Br)cc1	88.1% (active)
Nc1scc[n+]1Cc1cccc2cccnc12	-1.61%
COc1cccc(COC(=O)C2CCN(S(=O)(=O)c3cccs3)CC2)c1OC	0.844%
CCn1nc(C)c(NC(=O)/C=C/c2ccc(OC)c(COc3ccc(Br)cc3)c2)c1C	68.5% (active)
Cc1c(C(=O)NC(=S)NCc2cccnc2)oc2ccccc12	63.2% (active)
Cc1c(NC(=O)C(C)Oc2cccc(Cl)c2)c(=O)n(-c2ccccc2)n1C (stereo unspecified)	-6.21%
c1ccc(NCc2cccc3ccccc23)nc1	1.93%
COc1cccc2sc(Nc3nc(C)c(C(C)=O)s3)nc12	89.1% (active)
CCOC(=O)c1cnc(-c2ccccc2)nc1Oc1ccc(C)cc1	7.98%
O=C(Nc1ccc(S(=O)(=O)N2CCCC2)cc1Cl)C1=COCCO1	-14.4%
Cn1nc([N+](=O)[O-])nc1Sc1ccc(C(C)(C)C)cc1	27%
COc1cc2nc(Cl)nc(NCCO)c2cc1OC	-12.7%
CC(C)CCNc1nc(N2CCCC2)c2c(c1C#N)CCN(C)C2	58.4% (active)
FC(F)Oc1ccccc1NC(=S)Nc1cccc(Cl)c1Cl	0.408%
O=C(NCCCN1CCOCC1)c1ccc([N+](=O)[O-])cc1[N+](=O)[O-]	64.7% (active)
Cc1cc(Cl)ccc1OCc1nc(-c2ccncc2)no1	74.8% (active)
CC(NC(=O)COC(=O)c1ccc2c(c1)OCO2)c1ccccc1 (stereo unspecified)	-10.2%
COc1ccc(NC(=O)CSc2nnc(Cc3ccccc3)c(=O)n2N)cc1	-3.84%
COc1ccc(C2CC(c3ccc([N+](=O)[O-])cc3)=NN2C(C)=O)cc1 (stereo unspecified)	4.42%

Structure (SMILES)	inhibition
CCc1noc(C)c1C(=O)Oc1ccc(N(C)S(=O)(=O)c2ccc(C)c(C)c2)cc1	31%
c1ccc(Nc2nc(-c3ccncc3)cs2)nc1	64% (active)
c1ccc2c(C[n+]3csc4ccccc43)cccc2c1	59.8% (active)
CCOc1ccc(NC(=O)CCC(=O)NNC(=O)NC2CCCCC2)cc1	8.19%
O=c1cnnc(Nc2ccccc2F)[nH]1	-1.79%
Cc1cc(C)c(S(=O)(=O)n2cc(C(C)C(N)C(=O)O)c3ccccc32)c(C)c1 (stereo unspecified)	-6.09%
Cc1cc(C)c2nc(SCCC#N)nc(C)c2c1	1.26%
COc1ccc(/C=C/C(=O)Nc2c(C)nn(C)c2C)cc1COc1ccc(Br)cc1	30.9%
CCc1nc(NCCO)c(C#N)c2c1CCCC2	-15%
Cc1nc2ccccc2nc1N/N=C/c1ccc(O)cc1O	60% (active)
CN(C)CCN(C(=O)C1CCCCC1)c1nc2cc3c(cc2s1)OCO3	28.7%
O=C(Nc1ncc([N+](=O)[O-])s1)C1COc2ccccc2O1 (stereo unspecified)	-1.76%
C=C(C)COc1ccc(-c2n[nH]c(C)c2-c2ccccc2)c(O)c1	-19.2%
CCc1ccccc1NC(=O)CN(c1ccc(OC)cc1OC)S(=O)(=O)c1ccccc1[N+](=O)[O-]	58.4% (active)
CCOC(=O)CNc1nc(Cl)nc(Nc2ccc(OC)cc2OC)n1	-0.745%
COc1ccc(NS(=O)(=O)c2ccc(C)c(C(=O)NCC(c3cccs3)N3CCOCC3)c2)cc1 (stereo unspecified)	20.6%
CCCn1c(C)cc(-c2csc(NC(=O)CCc3nc4ccccc4c(=O)[nH]3)n2)c1C	5.04%
O=C(NC(=S)Nc1ccccc1C(=O)O)c1ccc(-c2ccc(Br)cc2)o1	61.6% (active)
COc1cc(C2/C(=C(\O)c3ccc4c(c3)CC(C)O4)C(=O)C(=O)N2c2nnc(C)s2)cc(OC)c1OC (stereo unspecified)	-5.79%
CC1CCN(C(=S)c2cccc([N+](=O)[O-])c2)CC1	1.31%
Cc1occc1C(=O)N/N=C/c1ccc(-c2cccc([N+](=O)[O-])c2)o1	67.8% (active)
Cc1ccc(N=C2SCCCN2C(=O)c2cccc(N3C(=O)CCC3=O)c2)cc1Cl	35.8%
Cc1ccc(C(=O)N2CCC(n3nccc3NC(=O)Nc3cccc(F)c3)CC2)cn1	-8.51%

Structure (SMILES)	inhibition
CCc1cc(C(N)=O)c(NC(=O)c2ccc(OC)cc2)s1	15.5%
O=C(OCCOCn1cc(Br)c(=O)[nH]c1=O)c1ccccc1	-6.18%
O=C(CN1CCCCCC1)Nc1ccc(S(=O)(=O)N2CCCCC2)cc1	-0.319%
Cc1ccc(C)c(NC(=S)NNC(=S)Nc2ccc(C(C)C)cc2)c1	65.3% (active)
CCCc1cc(=O)[nH]c(SCC(=O)c2c(N)n(CC(C)C)c(=O)n(C)c2=O)n1	-8.24%
Cc1nc(Nc2ccc3c(c2)OCCO3)c2nnn(Cc3ccccc3Cl)c2n1	54.7% (active)
CCOc1ccc(C(=O)NCC(=O)N2CCCCCCC2)cc1OCC	17.5%
Cc1cccc(NC(=O)c2ccc([N+](=O)[O-])o2)c1	41.2%
COc1cc(/C=C2/SC(=S)N(Cc3ccccc3)C2=O)cc(OC)c1O	-5.6%
CN(N)c1nc(N2CCCC2)nc(N2CCCC2)n1	-9.95%
COCCCNC(=S)N(CCN(C)C)Cc1cc2cc3c(cc2[nH]c1=O)OCCO3	-7.66%
Cc1c(-c2ccccc2)nc(N)c(C#N)c1-c1cccs1	0.738%
S=C(Nc1ccc(Br)cc1Cl)NC1CCN(Cc2ccccc2)CC1	60.4% (active)
Cc1nc(N2CCC(C)CC2)c2c(C)c(C(=O)Nc3cc(F)ccc3C)sc2n1	49.5%
COc1ccc(CN2CCCC(C(=O)N3CCCCC3)C2)cc1 (stereo unspecified)	27.2%
O=C(NCCCNC(=O)NC1CCCCC1)NC1CCCCC1	-9.22%
C=CCn1c(SCCOc2ccc(OC)cc2)nnc1C(NC(=O)c1ccc(OC)cc1)C(C)C (stereo unspecified)	4.8%
N#CCN(C(=O)COC(=O)C1CC2CCCC(C1)C2=O)c1ccccc1 (stereo unspecified)	-10.6%
Cc1ccc(-c2cn(S(=O)(=O)c3cccc([N+](=O)[O-])c3)nc2N)cc1	63.5% (active)
Cc1ncc(CO)c(/C=N/NC(=O)c2cccc(S(=O)(=O)N3CCCC3)c2)c1O	-9.29%
CCN(CC)S(=O)(=O)c1ccc(C(=O)N2CCN(C3=NS(=O)(=O)c4ccccc43)CC2)cc1	0.744%
COc1ccc(NC(=O)CN(C)C(=O)CC2CCCCC2)cc1	-3.55%
CCCCn1c(N)c(N(CCOC)C(=O)c2cccc(S(=O)(=O)N(C)c3ccccc3)c2)c(=O)[nH]c1=O	2.71%

Structure (SMILES)	inhibition
CCCCn1c(N)c(N2CCOCC2)c(=O)n(CC(=O)NCCc2ccccc2)c1=O	-20%
O=C(NCc1cccnc1)c1cc(S(=O)(=O)N2CCOCC2)c(Cl)cc1Cl	3.92%
COc1ccccc1N(CC(=O)Nc1ccccc1C(=O)N1CCCC1)S(C)(=O)=O	-3.65%
CN(C)CCN(C(=O)C1=COCCO1)c1nc2ccc(Cl)cc2s1	41.8%
C=CCNC(=S)/N=c1/ccccn1Cc1ccccc1	36.1%
Clc1ccc(-c2cc(C3CCNCC3)[nH]n2)c(Cl)c1	65.5% (active)
CCc1noc(C)c1C(=O)Nc1nc(-c2ccccc2)cs1	6.55%
CC(=O)c1sc(N/N=C\c2ccc(C)cc2)nc1C	-6.96%
Cc1ccc(C)c(N2CCN(C(=O)CCCCn3c(=O)[nH]c4ccccc4c3=O)CC2)c1	4.26%
O=C(NCc1ccncc1)NC12CC3CC(CC(C3)C1)C2	-15.8%
O=C1N[C@@H](Cc2ccccc2)C(=O)N2[C@H]1C[C@]1(Br)c3ccccc3N(S(=O)(=O)c3ccccc3)[C@H]21	-12.8%
O=C(O)c1ccccc1NC(=O)c1ccccc1-c1ccccc1C(=O)O	-1.15%
CCCCCCCCCCCCN1[C@@H](CC(C)=O)c2cc(F)cc(F)c2S1(=O)=O	39.5%
O=C(CSc1ccc(-c2ccc(-n3cccn3)cc2)nn1)Nc1ccc([N+](=O)[O-])cc1	-0.835%
CCS(=O)(=O)c1ccc(C(=O)NC)c(Cl)c1Cl	-1.91%
Cc1cc(C)n(S(=O)(=O)c2cccc([N+](=O)[O-])c2)n1	19.3%
COc1ccccc1C(CNC(=O)c1cccc(NS(=O)(=O)c2ccc(Br)cc2)c1)N(C)C (stereo unspecified)	0.0669%
O=C(COC(=O)c1ncc(Cl)c(Cl)c1Cl)NNC(=O)c1ccccc1	-29.7%
O=C(/C=C/c1ccc(Cl)c([N+](=O)[O-])c1)c1cccnc1	34%
COc1ccc(CNS(=O)(=O)c2cc3c4c(c2)CCN4C(=O)CC3)cc1	-11.2%
CCC(C)N(C(=O)Cn1nc(C)c([N+](=O)[O-])c1C)C1CCS(=O)(=O)C1 (stereo unspecified)	-2.7%
CCCCOc1ccc(CSC(=N)N)cc1[N+](=O)[O-]	38.2%
